Measurements taken from ChEMBL document CHEMBL1133116, “Synthesis and evaluation of 17-aliphatic heterocycle-substituted steroidal inhibitors of 17alpha-hydroxylase/C17-20-lyase (P450 17)” (J Med Chem, 2000).

Tests used:
[1] = molecular target: T1, Steroid 17-alpha-hydroxylase/17,20 lyase (Homo sapiens, UniProt P05093); assay: Inhibition of Cytochrome P450 17 from human testicular microsomes at 2.5 uM; n.i. means no inhibition
T1 sequence (P05093 whole entry): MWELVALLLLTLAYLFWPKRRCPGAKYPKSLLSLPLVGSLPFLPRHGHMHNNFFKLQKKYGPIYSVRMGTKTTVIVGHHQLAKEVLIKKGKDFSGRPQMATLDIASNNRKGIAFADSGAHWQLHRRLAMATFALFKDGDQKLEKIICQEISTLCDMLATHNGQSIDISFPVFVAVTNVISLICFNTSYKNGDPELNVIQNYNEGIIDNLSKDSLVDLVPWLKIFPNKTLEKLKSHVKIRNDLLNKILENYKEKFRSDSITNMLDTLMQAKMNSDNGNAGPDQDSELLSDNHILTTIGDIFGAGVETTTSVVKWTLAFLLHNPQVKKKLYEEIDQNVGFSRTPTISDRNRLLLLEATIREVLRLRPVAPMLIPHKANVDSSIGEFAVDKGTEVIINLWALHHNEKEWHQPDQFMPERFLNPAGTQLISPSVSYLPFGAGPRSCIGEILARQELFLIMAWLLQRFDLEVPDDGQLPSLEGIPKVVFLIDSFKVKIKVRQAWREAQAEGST
Procedure, shortened: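 Human testicular microsomes as P450 17 source, with progesterone in large excess (25 µM) as substrate. Inhibitor was tested at 2.5 µM. The 16α- and 17α-hydroxyprogesterone products were quantified by reverse-phase HPLC with UV detection. No lyase products form with the human enzyme. Values are means of at least two experiments.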

[2] = molecular target: T2, Steroid 17-alpha-hydroxylase/17,20 lyase (Rattus norvegicus, UniProt P11715); assay: Inhibition of Cytochrome P450 17 from rat testicular microsomes at 125 uM; n.i. means no inhibition
T2 sequence (P11715 whole entry): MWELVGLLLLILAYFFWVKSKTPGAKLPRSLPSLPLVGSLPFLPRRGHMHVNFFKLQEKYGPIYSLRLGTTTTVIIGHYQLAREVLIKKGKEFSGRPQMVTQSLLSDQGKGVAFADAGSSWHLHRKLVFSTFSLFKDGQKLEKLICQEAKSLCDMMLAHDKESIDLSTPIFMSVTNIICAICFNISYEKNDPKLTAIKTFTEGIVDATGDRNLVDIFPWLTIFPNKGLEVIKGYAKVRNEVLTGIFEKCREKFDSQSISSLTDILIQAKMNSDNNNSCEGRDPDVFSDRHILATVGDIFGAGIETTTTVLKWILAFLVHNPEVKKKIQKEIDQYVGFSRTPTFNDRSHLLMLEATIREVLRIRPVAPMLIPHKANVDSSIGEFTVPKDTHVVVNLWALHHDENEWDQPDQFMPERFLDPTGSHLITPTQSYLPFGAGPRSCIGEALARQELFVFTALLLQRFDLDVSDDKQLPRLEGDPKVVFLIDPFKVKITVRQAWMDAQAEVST
Procedure, shortened: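 Rat testicular microsomes as P450 17 source, with progesterone substrate at 25 µM. […] Products were quantified by reverse-phase HPLC with UV detection. Values are means of at least two experiments.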

IC50 [1]: Not Active
IC50 [2]: Not Active
Structure (SMILES): COC1CC[C@@]2(C)C(=CC[C@H]3[C@@H]4CC[C@@H](C5CO5)[C@@]4(C)CC[C@@H]32)C1 (some centres not stated)
